KCNK3 block: human KCNK3 channel inhibition, primary screen; CHO-KCNK3 thallium flux, FluxOR fluorescence; active compounds read low; B-score at 10 µM; hit rate 0.84% among 340,000; AID 602410;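 active means B-score under library mean minus 4 SD, starting fluorescence ratio at most library mean plus 5 SD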;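 further: more negative B-score means stronger inhibition of thallium flux through KCNK3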
Target sequence (O14649 whole entry, looked up): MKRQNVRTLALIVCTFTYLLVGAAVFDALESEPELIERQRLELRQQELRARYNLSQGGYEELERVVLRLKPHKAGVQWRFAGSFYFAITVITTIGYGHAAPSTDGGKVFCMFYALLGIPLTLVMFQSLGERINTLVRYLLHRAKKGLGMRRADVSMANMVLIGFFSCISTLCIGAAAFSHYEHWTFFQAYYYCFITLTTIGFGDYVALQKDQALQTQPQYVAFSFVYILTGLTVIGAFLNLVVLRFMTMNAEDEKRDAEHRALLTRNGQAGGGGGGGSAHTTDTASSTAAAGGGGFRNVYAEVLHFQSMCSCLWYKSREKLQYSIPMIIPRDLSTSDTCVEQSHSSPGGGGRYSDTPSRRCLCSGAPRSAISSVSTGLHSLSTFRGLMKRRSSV
KCNQ1 inh: blocks the human KCNQ1 potassium channel; P51787; CHO-K1 KCNQ1, FluxOR thallium flux fluorescence; active compounds read high; B-score at 10 µM; hit rate 1.3% among 310,000; AID 2642;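 active means compounds whose thallium flux B-score, printed positive for inhibition, exceeds three library SD while starting fluorescence stays within three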;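 further: channel opened by potassium depolarization with thallium stimulus after 20 min compound exposure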
hERG rescue: compounds protecting human hERG from proarrhythmic drug block | activation (rescue from dofetilide block), less the hit threshold, % at 10 µM | CHO-hERG, FluxOR thallium flux, dofetilide IC70 present | AID 1511 | hit rate 0.51% among 310,000;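 active means activation above the mean of controls blocked by dofetilide plus 5 SD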;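 further: thallium influx through hERG after potassium depolarization seen as dye fluorescence rise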
KCC2 mod: modulators of human KCC2 chloride dependent transport | Q9H2X9 | KCC2 cells, thallium flux FluoZin-2 fluorescence | B-score of Tl+ flux slope (higher = more flux/activation; lower = inhibition) at 10 µM | hit rate 2.2% among 190,000;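 active means thallium flux slope and its plate-corrected score both differing from the plate sample mean at a set confidence after two filtering rounds, in either direction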;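 further: slope of fluorescence scaled to starting intensity during 10 to 20 s after thallium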
KCNQ1 act: potentiates or activates the human KCNQ1 potassium channel | hit rate 0.35% among 310,000 | CHO-K1 KCNQ1, thallium flux FluxOR fluorescence; active compounds read high | AID 2648 | P51787 | B-score at 10 µM;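 active means fluorescence ratio B-score, a plate-corrected score, at least three library SD, with initial intensity B-score within 5 SD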
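System: CHO-K1 cells stably expressing KCNQ1 / Medium: assay buffer for compound exposure, DMSO matched across wells / Reagent: thallium- and potassium-containing depolarizing buffer / Compound: one concentration, matched DMSO / Incubation: 20 min compound pretreatment at room temperature / Measured by: kinetic FluxOR fluorescence, 10 s baseline plus 110 s post-stimulus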
KCNK9 block: inhibitors of human KCNK9 two-pore domain potassium channel | Q9NPC2 | HEK293 KCNK9, FluxOR thallium flux fluorescence; active compounds read low | B-score at 10 µM | hit rate 1.2% among 310,000;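 active means ratio B-score over 3 SD below the library mean, with starting fluorescence within 5 SD of its mean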;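 further: negative B-score means less thallium flux so channel inhibition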
KCC2 secondary: confirmation of human KCC2 transport modulators | normalised thallium flux (F/F0 slope) at 10 µM | hit rate 15% among 3,700 | shares compounds with KCC2 mod | HEK293-KCC2, thallium flux, FluoZin2 fluorescence; active compounds read high;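 active means thallium flux slope above the same plate's solvent-only control mean plus 3 SD; inconclusive means the two replicate wells disagree; inactive means no significant difference from solvent-only control wells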
KCC2 bumet counter: thallium flux despite bumetanide block in KCC2 cells, secondary assay 3; shares compounds with KCC2 mod; HEK293-KCC2 + bumetanide/ouabain, thallium flux FluoZin2; active compounds read high; normalized thallium flux at 10 µM; hit rate 49% among 3,700;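 active means thallium entry rate above the same plate's blocked-transporter control wells by more than 3 SD; inconclusive means the two repeat wells disagree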;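 further: raw slope of fluorescence over initial fluorescence between 10 and 20 s after thallium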
KCC2 sec2: KCC2 (human) modulation, second secondary assay; shares compounds with KCC2 mod; HEK293-KCC2, thallium flux FluoZin2 fluorescence; actives lie on both sides; F/F0 rise rate, 10–20 s post-thallium; normalized thallium flux at 10 µM; hit rate 23% among 3,700;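 active means thallium flux slope more than 3 SD above or below the plate's solvent-only control mean, mostly below; inconclusive means the two repeat wells disagreed; inactive means no significant shift from solvent-only controls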;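 further: raw slope with 0.1% DMSO as baseline and bumetanide as block control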
HEK counter1: acts in parental HEK cells, KCC2 counter-screen | hit rate 46% among 3,700 | shares compounds with KCC2 mod | AID 1716 | thallium flux rate (normalised fluorescence) at 10 µM | HEK293 parental cells, thallium flux FluoZin2, ouabain; baseline-ratio fluorescence slope, 10–20 s after thallium;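 active means thallium flux rate significantly above the same plate's solvent-only control wells, beyond their mean plus 3 SD; inconclusive means the two replicate wells gave conflicting results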
KCC2 retest ouab: modulates human KCC2 on retest with ouabain; AID 1717; raw Tl+ flux slope (below DMSO = inhibition, above = activation) at 10 µM; hit rate 48% among 3,700; HEK293-KCC2, thallium flux FluoZin2 fluorescence; bidirectional: low = inhibitor, high = activator; shares compounds with KCC2 mod;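 active means thallium flux slope beyond 3 SD from same-plate DMSO control mean in most replicates, usually higher, sometimes lower; inconclusive means repeat tests gave conflicting results; inactive means no significant difference from controls in most replicates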;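 further: slope of initial-normalized fluorescence between seconds 10 and 20 after thallium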
HEK counter2: acts in parental HEK cells, second KCC2 counter-screen; HEK293 parental, thallium flux FluoZin-2 fluorescence slope; AID 1718; hit rate 33% among 3,700; thallium flux slope at 10 µM; shares compounds with KCC2 mod;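 active means thallium flux slope above the same plate's solvent-control mean plus 3 SD in both duplicate wells; inconclusive means duplicate wells that disagreed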;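 further: run without ouabain in cells lacking the KCC2 cotransporter; slope of fluorescence scaled to its starting value between 10 and 20 s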
* hit, by the source's call; i = inactive; ? = inconclusive; . = not tested or not shown. Hits are enriched below; roughly 4.1% of the tested compounds scored in any of these assays.

SMILES	KCNK3 block	KCNQ1 inh	hERG rescue	KCC2 mod	KCNQ1 act	KCNK9 block	KCC2 secondary	KCC2 bumet counter	KCC2 sec2	HEK counter1	KCC2 retest ouab	HEK counter2
COCc1nc2ccccc2n1CCc1ccccc1	i	i	-9	.	i	i	.	.	.	.	.	.
O=C(CSc1ncnc2nc[nH]c12)c1ccc(Cl)cc1	i	i	-14	.	i	i	.	.	.	.	.	.
COC(=O)C1CCN(S(=O)(=O)c2cn(C)c(=O)n(C)c2=O)CC1	i	i	-3	-3.4*	i	i	0.0088	?	0.032	0.0077	0.021	0.011
COc1ccccc1OCc1ccc(C(=O)Nc2cc(OC)c(OC)c(OC)c2)o1	i	i	-10	.	i	i	.	.	.	.	.	.
C/C(N)=C(/C#N)C(=O)CSc1nc2ccccc2c(=O)n1Cc1ccc(C)cc1	i	i	-5	22*	i	i	0.008	0.021*	0.032	0.025*	0.029*	0.016*
CC1(C)NC(=O)N(CC(=O)Nc2nc(-c3ccc(F)cc3)cs2)C1=O	i	i	-7	-4.9*	i	i	0.0061	0.0069	0.024*	0.0074	0.013*	?
NC(=O)C1=C[C@@H](c2ccc(Br)cc2)C[C@@H](OCCCCO)O1	i	i	-6	1.2	i	i	.	.	.	.	.	.
CCC1CCCCN1CCCNC(=O)c1ccc(CS(=O)(=O)c2ccccc2OC)o1 (stereo not given)	i	i	-4	.	i	i	.	.	.	.	.	.
CC(c1ccccc1)n1c(-c2cccs2)nc2c(c(=O)c3ccccc3n2C)c1=O (stereo not given)	i	i	-5	-3.6*	i	-8.1*	0.0077	0.0064	0.029	0.0057*	0.018	0.0097
COC(=O)C1=C(C)N(CCCC(=O)O)C(=O)NC1c1cc2c(cc1[N+](=O)[O-])OCO2 (stereo not given)	i	i	-4	3.7*	i	i	0.0068	?	0.028	0.0073	0.018	0.0098
O=C(CSc1nnc(Cc2ccccc2)o1)c1cc(F)ccc1F	i	i	-17	-7.1*	i	i	0.0039*	0.0046	0.02*	?	0.012*	0.0099
Cc1[nH]c2ccccc2c1C=NNC(=O)c1cc(-c2cccnc2)nc2ccccc12	i	.	.	.	.	.	.	.	.	.	.	.
O=C(Cn1cnc2c(OCc3ccccc3)ncnc21)N[C@H](CO)Cc1cc2ccccc2[nH]1	i	.	.	.	.	.	.	.	.	.	.	.
COc1ccccc1CNC(=O)C1Cc2cc(S(=O)(=O)N3CCCCC3)ccc2N1C(C)=O (stereo not given)	i	i	-9	.	i	i	.	.	.	.	.	.
O=C(Nc1ccc(F)cc1)Nc1ccccc1N1CCCCC1	i	i	-4	-0.12	i	i	.	.	.	.	.	.
CC(=O)c1ccc(NC(=O)[C@@H]2CCCN2C2=NS(=O)(=O)c3ccccc32)cc1	i	.	.	.	.	.	.	.	.	.	.	.
COc1cc(C(=O)NNC(=S)NC(=O)c2ccc(Cl)cc2)cc(OC)c1OC	i	i	-11	13*	i	i	0.017*	0.028*	0.038	0.017*	0.033*	0.012*
NC(=S)NCc1cccnc1	i	i	-4	4.8*	i	i	0.01	0.0065	0.036	0.0075	0.023	0.011
